In the library only some 6.9% were active in any assay of this set; here they are far more common.
PostGolgi yeast – phenotypic screen on post-Golgi transport, primary screen. inhibition, % at 10 µM. post-Golgi transport phenotypic cell assay. AID 739, 2007. hit rate 0.9% among 98,000;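 further: yeast cells grown in 1536-well plates; yeast grown about 18 h at 30C before absorbance read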
PostGolgi ctrl – growth inhibition of yeast control strain, primary screen, counter-screen for post-Golgi transport modulator project; hit rate 5% among 98,000; efflux-deficient yeast background strain, growth absorbance A615, 16 h; AID 738, 2007; inhibition, % at 10 µM
FAK inh – FAK kinase inhibitors, primary screen, biochemical; hit rate 0.84% among 97,000; biochemical FAK kinase activity assay; inhibition, %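 (tested at 7 µM)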; Focal adhesion kinase 1 (Homo sapiens), Q05397; in the data active means inhibition above about 19%
Target sequence (Q05397 whole entry, looked up): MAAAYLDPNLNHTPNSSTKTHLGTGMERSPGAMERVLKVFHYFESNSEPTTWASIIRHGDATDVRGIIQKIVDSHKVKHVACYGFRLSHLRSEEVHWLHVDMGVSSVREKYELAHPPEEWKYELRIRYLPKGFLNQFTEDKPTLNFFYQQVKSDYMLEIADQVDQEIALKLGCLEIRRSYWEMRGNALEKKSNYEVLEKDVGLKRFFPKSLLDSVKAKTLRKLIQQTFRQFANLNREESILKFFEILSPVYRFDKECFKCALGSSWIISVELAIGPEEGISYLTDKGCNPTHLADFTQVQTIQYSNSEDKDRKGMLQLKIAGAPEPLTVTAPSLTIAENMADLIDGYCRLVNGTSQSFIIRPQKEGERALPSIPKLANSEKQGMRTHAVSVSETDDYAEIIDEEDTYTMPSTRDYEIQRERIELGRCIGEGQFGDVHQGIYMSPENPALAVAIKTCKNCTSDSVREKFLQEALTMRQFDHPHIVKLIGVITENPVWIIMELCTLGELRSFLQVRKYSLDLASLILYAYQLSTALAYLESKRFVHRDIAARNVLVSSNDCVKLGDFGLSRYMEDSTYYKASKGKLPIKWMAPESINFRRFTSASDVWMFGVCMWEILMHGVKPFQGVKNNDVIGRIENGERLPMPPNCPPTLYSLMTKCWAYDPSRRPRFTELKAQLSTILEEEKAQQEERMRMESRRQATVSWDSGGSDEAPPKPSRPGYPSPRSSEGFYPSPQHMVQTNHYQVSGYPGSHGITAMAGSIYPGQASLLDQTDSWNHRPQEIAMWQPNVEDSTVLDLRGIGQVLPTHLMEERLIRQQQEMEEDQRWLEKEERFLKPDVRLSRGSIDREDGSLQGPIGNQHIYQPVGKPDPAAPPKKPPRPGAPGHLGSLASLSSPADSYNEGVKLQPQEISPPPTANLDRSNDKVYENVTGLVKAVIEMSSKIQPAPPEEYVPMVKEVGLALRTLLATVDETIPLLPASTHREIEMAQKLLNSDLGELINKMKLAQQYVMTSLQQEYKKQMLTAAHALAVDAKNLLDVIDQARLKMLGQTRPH
Pyk2 oligo antag – antagonists of Pyk2 self-association, primary screen, Q293 cells, FERM NanoBiT luminescence, HTS. Protein-tyrosine kinase 2-beta (Homo sapiens), Q14289. hits give low values. z-score (the deposit names both 25 µM and 10 µM). hit rate 0.83% among 99,000. AID 1347419, 2020;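 active means Z-score of -3 or lower, scaled per plate to the spread of control and sample wells; inactive means z-score above -3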;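 further: negative z-score means lost luminescence so less FERM oligomerization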
Candida biofilm – clotrimazole potentiators killing Candida biofilms, primary screen, with clotrimazole, Alamar Blue | hit rate 0.14% among 85,000 | AID 834, 2007 | inhibition, % at 6 µM | C. albicans biofilm + clotrimazole;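 active means inhibition above 20%; inactive means inhibition below 20%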;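 further: preformed 24 hr biofilms exposed to compound for 48 hr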
tolC growth inh – growth inhibitors of E. coli tolC mutant, primary screen, strain BW25113 ΔtolC::kan, 384-well; OD615; growth inhibition, % at 10 µM (by protocol); hit rate 2.2% among 65,000;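 active means growth inhibition at or above a cutoff equal to the mean over every tested compound plus 3 SD, cut at about 60% in these data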;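 further: growth measured after 20 h incubation at 37 °C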
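Test system: tolC-deleted E. coli BW25113; medium: LB with kanamycin 50 µg/mL; compound: single-point testing at 10 µM; incubation: 20 h compound exposure of bacteria at 37 °C; signal: OD at 615 nm; evaluation: growth inhibition in percent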
Each line names hits and unclear results; the compound was inactive in the other large screens. Unless noted, no stated cut-off is given here; in the data, active means inhibition above about 30%; inactive means the rest.

CC1CN(S(=O)(=O)c2cccc(C(=O)NCCCn3ccnc3)c2)CC(C)O1 (centres undefined)	none (no result: tolC growth inh)
CCOC(=O)c1sc(NC(=O)c2cc(-c3ccccc3C)nc3ccccc23)c(C#N)c1C	Pyk2 oligo antag -3.7 (no result: Candida biofilm, tolC growth inh)
CN(CCO)c1c2c(nc3cc(-c4cccc(F)c4)nn13)CCCC2	PostGolgi ctrl 47 (no result: tolC growth inh)
COC(=O)C1CC(O)CN1C(=O)c1ccco1 (centres undefined)	PostGolgi ctrl 34 (no result: Candida biofilm, tolC growth inh)
O=C(CSc1nc(-c2ccccc2)c(-c2ccccc2)[nH]1)Nc1nccs1	none (no result: Candida biofilm, tolC growth inh)
CCN(CC)S(=O)(=O)c1cccc(C(=O)Nc2cccnc2)c1	none
Cc1ccc(-n2ncc3c(=O)n(CC(=O)OCc4ccccc4)cnc32)cc1	PostGolgi ctrl 36
Cc1nonc1OCC(C)(COc1nonc1C)NC(=O)c1ccc(Cl)cc1	none (no result: PostGolgi yeast, PostGolgi ctrl, tolC growth inh)
COc1ccc(/C=N/NC(=O)c2cccc([N+](=O)[O-])c2)cc1OC(=O)c1ccccc1	PostGolgi ctrl 33 (no result: Candida biofilm, tolC growth inh)
O=C(Nc1cccc(-c2nnc(-c3ccccc3)o2)c1)c1ccc(Br)o1	PostGolgi ctrl 37.6, Pyk2 oligo antag -3.15, tolC growth inh 84.4
COc1cccc(NC(=O)c2cccc(OC)c2OC)c1	PostGolgi ctrl 48
O=C(CN(CCc1ccccc1)C(=O)Cn1nnc(-c2cccs2)n1)NCc1ccco1	none
Cc1nc(NC(=O)c2ccccc2)sc1-c1csc(Nc2ccc(F)cc2)n1	PostGolgi yeast 33 (no result: Pyk2 oligo antag, Candida biofilm, tolC growth inh)
Cc1cc(C(C)(C)C)oc1C(=O)N(CC(=O)NC1CCCC1)Cc1ccccc1Cl	PostGolgi ctrl 31 (no result: Candida biofilm, tolC growth inh)
O=C(c1cnccn1)N(c1ccccc1)C1(C(=O)NC2CCCCC2)CCCCC1	PostGolgi ctrl 33.2
COCCSc1ccccc1C(=O)Nc1nncs1	none
Cc1ccc(C(=O)/C=C/c2cn(CN3CCN(C)CC3)c3ccccc23)cc1	PostGolgi ctrl 41 (no result: tolC growth inh)
Cc1[nH]nc2c1C1(CCC(c3ccccc3)CC1)C(C#N)=C(N)O2 (centres undefined)	PostGolgi ctrl 31
COc1cccc(-c2noc(-c3cccnc3)n2)c1	none
COC(=O)NC1CCC(CC2CCC(NC(=O)OC)CC2)CC1 (centres undefined)	PostGolgi ctrl 49 (no result: tolC growth inh)
Cc1cc2cc(C)c3nnc(SCC(=O)N4CCCc5ccccc54)n3c2cc1C	PostGolgi ctrl 30 (no result: Pyk2 oligo antag, Candida biofilm, tolC growth inh)
Cc1cc(C)nc(N2C(=O)CC(C(=O)O)NC2=NCCc2c[nH]c3ccccc23)n1 (centres undefined)	none
Cc1cc(C)c(S(C)(=O)=O)c(Sc2ccc(Cl)cc2)n1	PostGolgi ctrl 31.0 (no result: Candida biofilm, tolC growth inh)
O=c1c2cc(Br)cc(Br)c2oc2nc3n(c(=O)c12)CCCS3	PostGolgi ctrl 43 (no result: Pyk2 oligo antag, tolC growth inh)
CN(C)c1ccc(/C=C2/C(=O)N(c3ccc([N+](=O)[O-])cc3)N=C2N2CCOCC2)cc1	none (no result: Pyk2 oligo antag, Candida biofilm, tolC growth inh)
CC(C(=O)NCc1cccs1)n1cccc1 (centres undefined)	none
CC(C)n1cc(/C=C(\C#N)S(=O)(=O)c2ccccc2)c2ccccc21	PostGolgi ctrl 36
CCOC(=O)c1ccc(-c2c(C(=O)OCC)oc3cc(O)c(CC)cc3c2=O)o1	Pyk2 oligo antag -3.66
COC(=O)CN(c1cc(Cl)ccc1OC)S(=O)(=O)c1ccc(OC)c(OC)c1	none (no result: PostGolgi yeast, PostGolgi ctrl, FAK inh, Candida biofilm, tolC growth inh)
CCOC(=O)/C(N=O)=C(\O)C1CCN(C(=O)OCC)CC1	none
O=C(CCc1ccc(S(=O)(=O)N2CCOCC2)cc1)Nc1cc(Cl)ccc1N1CCOCC1	PostGolgi ctrl 33.9 (no result: Candida biofilm)
CCc1nc(SCc2nc3ccccc3[nH]2)c2oc3ccccc3c2n1	PostGolgi ctrl 69 (no result: tolC growth inh)
CCc1c(C)sc(NC(=O)c2cc(-c3ccco3)on2)c1C#N	none
COc1ccc(NC(=O)N(CCCN(C)C)Cc2cc3cc(OC)ccc3[nH]c2=O)cc1	none (no result: PostGolgi yeast, PostGolgi ctrl, FAK inh, Pyk2 oligo antag, Candida biofilm)
CN(NC(=O)c1cccc(Cl)c1)c1nc(-c2ccccc2)nnc1C(F)(F)F	none (no result: Candida biofilm, tolC growth inh)
CC12CCC(C(=O)NCc3ccccc3)(OC1=O)C2(C)C (centres undefined)	none
Cc1nc2sccn2c1-c1nc(C2CC2)c(C(=O)c2ccc3c(c2)NC(=O)CO3)s1	none (no result: PostGolgi yeast, PostGolgi ctrl, FAK inh, Pyk2 oligo antag)
COc1ccc(NC(=O)N(Cc2cc3cc(OC)ccc3[nH]c2=O)CC2CCCO2)cc1 (centres undefined)	PostGolgi ctrl 36
CCn1c(SCc2ccc(C)cc2)nnc1C1CCN(S(=O)(=O)c2ccc(OC)cc2)CC1	none (no result: Candida biofilm, tolC growth inh)
CC(=NC1CCCC1)c1c(C)[nH]n(-c2nc3ccccc3s2)c1=O	none
C=CCNC1=C(Cl)C(=O)N(c2ccccc2Cl)C1=O	PostGolgi ctrl 34
COc1cc(Cl)c(C)cc1NC(=O)CSc1nnc(-c2ccccn2)n1Cc1ccco1	PostGolgi ctrl 40
CCN(CC(O)Cn1c2ccccc2c2ccccc21)S(=O)(=O)c1ccc(F)cc1 (centres undefined)	PostGolgi ctrl 50.5 (no result: tolC growth inh)
CCc1cc(=O)oc2cc(OCC(=O)N3CCc4ccccc43)ccc12	none (no result: PostGolgi yeast, PostGolgi ctrl, FAK inh, Pyk2 oligo antag)
Cc1cccc(N2CCN(C(=O)c3ccc(CS(=O)(=O)c4ccccc4C)o3)CC2C)c1 (centres undefined)	none
Cc1cccc(-n2c(C)n[nH]c2=S)c1	none (no result: Candida biofilm, tolC growth inh)
COc1ccc(NC(=O)c2cc3sccc3n2Cc2ccc(F)cc2)cc1OC	PostGolgi ctrl 33 (no result: tolC growth inh)
CN(c1ccc(O)cc1)c1nc(-c2ccccc2)cs1	tolC growth inh 98 (no result: PostGolgi yeast, PostGolgi ctrl, FAK inh, Pyk2 oligo antag)
COCC(=O)NC(c1ccccc1)c1ccccc1	none
CCOc1ccc(NCC(=O)Nc2ccc(C)cc2C)cc1	none
CCOC(=O)c1c(NC(=O)CSc2nc3cccnc3n2C)sc(C(C)=O)c1C	PostGolgi ctrl 37
CC1CCCCC1NC(=O)CSc1nnnn1-c1ccccc1 (centres undefined)	PostGolgi yeast 38
CN(C)c1ccc(NC(=O)c2cc3c(=O)n4ccccc4nc3n2C)cc1	none (no result: PostGolgi yeast, PostGolgi ctrl)
Cc1cc(Cl)ccc1OC(C)C(=O)Nc1ccccc1N1CCOCC1 (centres undefined)	tolC growth inh 66.1
CCOC(=O)N1CCC(NC(=O)C2CCN(S(=O)(=O)N3CCCC3)CC2)CC1	none
O=C1CN(C(=O)c2ccc(Br)o2)C(c2ccccc2)c2cc(Cl)ccc2N1 (centres undefined)	tolC growth inh 85 (no result: Pyk2 oligo antag)
CCOc1cc(C2C(C(=O)OC)=C(C)N=C3SC(C)C(=O)N32)ccc1OC(C)=O (centres undefined)	none
CCOc1ccc(OCC)c(NC(=O)CN2CCN(c3cc(C)ccc3C)CC2)c1	none
O=C(O)c1ccccc1C(=O)Nc1nccs1	PostGolgi ctrl 30 (no result: Candida biofilm, tolC growth inh)
Cc1cccc(Cc2cnc(NC(=O)c3ccc(C)o3)s2)c1	none (no result: tolC growth inh)
CCOC(=O)c1sc(NC(=O)CSc2nc(C)cc(C)c2C#N)c(C#N)c1C	none (no result: tolC growth inh)

Bioassay records: PubChem BioAssay, several laboratories
